In test [1] the target is T1, Acyl-homoserine-lactone synthase (Pseudomonas aeruginosa (strain ATCC 15692 / PAO1 / 1C / PRS 101 / LMG12228)) (UniProt P33883).
T1 sequence (whole entry): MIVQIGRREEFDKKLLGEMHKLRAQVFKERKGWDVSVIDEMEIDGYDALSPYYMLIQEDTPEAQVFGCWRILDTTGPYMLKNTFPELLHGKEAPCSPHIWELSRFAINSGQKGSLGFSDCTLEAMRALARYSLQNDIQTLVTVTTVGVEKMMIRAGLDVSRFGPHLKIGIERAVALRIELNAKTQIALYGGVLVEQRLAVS
Kind of test: Modulation of Pseudomonas aeruginosa lacZ-fused lasI expressed in Escherichia coli DH5alpha co-expressing pBAD-lasR assessed as 3-oxo-C12-AHL-induced effect at 0.40 mM after 3 hrs by beta-galactosidase assay relative to control. A digest of the protocol: (§1)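 E. coli DH5α carrying pSC11 (PlasI-lacZ translational fusion) and pJN105L (PBAD-lasR) was grown overnight in LB with ampicillin (100 μg/ml) and gentamicin (15 μg/ml), then diluted to OD600 0.150. Arabinose (0.2% w/v), 3-oxo-C12-AHL (2 μM) and test compound or DMSO were added. Cultures were shaken 3 h at 37 °C. β-Galactosidase activity was read in Miller units and expressed as % of the solvent sample. Triplicates per biological replicate, repeated at least twice; paired two-tailed t-test.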

Test [2] has as its target 3-(3-hydroxydecanoyloxy)decanoate synthase (Pseudomonas aeruginosa (strain ATCC 15692 / PAO1 / 1C / PRS 101 / LMG12228)) (UniProt Q51559). Kind of test: Modulation of Pseudomonas aeruginosa lacZ-fused rhlA expressed in Escherichia coli DH5alpha co-expressing Ptac-rhlR assessed as C4-AHL-induced effect at 0.81 mM after 4 hrs by beta-galactosidase assay relative to control. The gist of the method:
(§2)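 E. coli DH5α carrying pECP61.5 (Ptac-rhlR, PrhlA-lacZ), grown overnight in LB with ampicillin 100 μg/ml and diluted to OD600 0.150. At OD600 1.0, 1 mM IPTG, 2 μM C4-HSL and compound or DMSO were added. Cultures were shaken 4 h at 37 °C, then β-galactosidase was read in Miller units. Activity is % of solvent sample, from triplicates per biological replicate, with at least two repeats.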

For test [3] the target is unchanged. Kind of test: Modulation of Pseudomonas aeruginosa lacZ-fused rhlA expressed in Escherichia coli DH5alpha co-expressing Ptac-rhlR assessed as C4-AHL-induced effect at 0.20 mM after 4 hrs by beta-galactosidase assay relative to control. A digest of the protocol: (§3)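 rhl reporter: E. coli DH5α carrying pECP61.5 (Ptac-rhlR, PrhlA-lacZ) was grown overnight in LB with ampicillin (100 μg/ml) only, then diluted to OD600 0.150. It was induced with 1 mM IPTG, and 2 μM C4-HSL plus compound or DMSO were added at OD600 1.0. Cultures were shaken 4 h at 37 °C. β-Galactosidase activity was read in Miller units as % of the solvent sample. Triplicates per biological replicate, at least two repeats; paired two-tailed t-test.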

The target in test [4] is T1, Acyl-homoserine-lactone synthase (Pseudomonas aeruginosa (strain ATCC 15692 / PAO1 / 1C / PRS 101 / LMG12228)). Kind of test: Modulation of Pseudomonas aeruginosa lacZ-fused lasI expressed in Escherichia coli DH5alpha co-expressing pBAD-lasR assessed as 3-oxo-C12-AHL-induced effect at 0.20 mM after 3 hrs by beta-galactosidase assay relative to control. The gist of the method:
as §1

Test [5] has the same target. Kind of test: Modulation of Pseudomonas aeruginosa lacZ-fused lasI expressed in Escherichia coli DH5alpha co-expressing pBAD-lasR assessed as 3-oxo-C12-AHL-induced effect at 0.81 mM after 3 hrs by beta-galactosidase assay relative to control. The gist of the method:
as §1

Test [6] concerns the target 3-(3-hydroxydecanoyloxy)decanoate synthase (Pseudomonas aeruginosa (strain ATCC 15692 / PAO1 / 1C / PRS 101 / LMG12228)) (UniProt Q51559). Kind of test: Modulation of Pseudomonas aeruginosa lacZ-fused rhlA expressed in Escherichia coli DH5alpha co-expressing Ptac-rhlR assessed as C4-AHL-induced effect at 0.61 mM after 4 hrs by beta-galactosidase assay relative to control. A digest of the protocol:
as §2

Test [7] deals with T1, Acyl-homoserine-lactone synthase (Pseudomonas aeruginosa (strain ATCC 15692 / PAO1 / 1C / PRS 101 / LMG12228)). Kind of test: Modulation of Pseudomonas aeruginosa lacZ-fused lasI expressed in Escherichia coli DH5alpha co-expressing pBAD-lasR assessed as 3-oxo-C12-AHL-induced effect at 0.61 mM after 3 hrs by beta-galactosidase assay relative to control. A digest of the protocol:
as §1

Test [8] deals with 3-(3-hydroxydecanoyloxy)decanoate synthase (Pseudomonas aeruginosa (strain ATCC 15692 / PAO1 / 1C / PRS 101 / LMG12228)) (UniProt Q51559). Kind of test: Modulation of Pseudomonas aeruginosa lacZ-fused rhlA expressed in Escherichia coli DH5alpha co-expressing Ptac-rhlR assessed as C4-AHL-induced effect at 0.40 mM after 4 hrs by beta-galactosidase assay relative to control. The gist of the method: as §3

Test [9] has as its target T1, Acyl-homoserine-lactone synthase (Pseudomonas aeruginosa (strain ATCC 15692 / PAO1 / 1C / PRS 101 / LMG12228)). Kind of test: Modulation of Pseudomonas aeruginosa lacZ-fused lasI expressed in Escherichia coli DH5alpha co-expressing pBAD-lasR assessed as 3-oxo-C12-AHL-induced effect at 0.35 mM after 3 hrs by beta-galactosidase assay relative to control. A digest of the protocol:
as §1

The target is the same in test [10]. Kind of test: Modulation of Pseudomonas aeruginosa lacZ-fused lasI expressed in Escherichia coli DH5alpha co-expressing pBAD-lasR assessed as 3-oxo-C12-AHL-induced effect at 0.17 mM after 3 hrs by beta-galactosidase assay relative to control. A digest of the protocol: as §1
The target of test [11] is 3-(3-hydroxydecanoyloxy)decanoate synthase (Pseudomonas aeruginosa (strain ATCC 15692 / PAO1 / 1C / PRS 101 / LMG12228)) (UniProt Q51559). Kind of test: Modulation of Pseudomonas aeruginosa lacZ-fused rhlA expressed in Escherichia coli DH5alpha co-expressing Ptac-rhlR assessed as C4-AHL-induced effect at 0.52 mM after 4 hrs by beta-galactosidase assay relative to control. The gist of the method: as §3

The target of test [12] is T1, Acyl-homoserine-lactone synthase (Pseudomonas aeruginosa (strain ATCC 15692 / PAO1 / 1C / PRS 101 / LMG12228)). Kind of test: Modulation of Pseudomonas aeruginosa lacZ-fused lasI expressed in Escherichia coli DH5alpha co-expressing pBAD-lasR assessed as 3-oxo-C12-AHL-induced effect at 0.52 mM after 3 hrs by beta-galactosidase assay relative to control. The gist of the method: as §1

Test [13] concerns the target 3-(3-hydroxydecanoyloxy)decanoate synthase (Pseudomonas aeruginosa (strain ATCC 15692 / PAO1 / 1C / PRS 101 / LMG12228)) (UniProt Q51559). Kind of test: Modulation of Pseudomonas aeruginosa lacZ-fused rhlA expressed in Escherichia coli DH5alpha co-expressing Ptac-rhlR assessed as C4-AHL-induced effect at 0.69 mM after 4 hrs by beta-galactosidase assay relative to control. A digest of the protocol:
as §2

For test [14] the target is unchanged. Kind of test: Modulation of Pseudomonas aeruginosa lacZ-fused rhlA expressed in Escherichia coli DH5alpha co-expressing Ptac-rhlR assessed as C4-AHL-induced effect at 0.35 mM after 4 hrs by beta-galactosidase assay relative to control. The gist of the method:
as §3

In test [15] the target is T1, Acyl-homoserine-lactone synthase (Pseudomonas aeruginosa (strain ATCC 15692 / PAO1 / 1C / PRS 101 / LMG12228)). Kind of test: Modulation of Pseudomonas aeruginosa lacZ-fused lasI expressed in Escherichia coli DH5alpha co-expressing pBAD-lasR assessed as 3-oxo-C12-AHL-induced effect at 0.69 mM after 3 hrs by beta-galactosidase assay relative to control. A digest of the protocol: as §1

Test [16] concerns the target 3-(3-hydroxydecanoyloxy)decanoate synthase (Pseudomonas aeruginosa (strain ATCC 15692 / PAO1 / 1C / PRS 101 / LMG12228)) (UniProt Q51559). Kind of test: Modulation of Pseudomonas aeruginosa lacZ-fused rhlA expressed in Escherichia coli DH5alpha co-expressing Ptac-rhlR assessed as C4-AHL-induced effect at 0.17 mM after 4 hrs by beta-galactosidase assay relative to control. The gist of the method:
as §3

For test [17], the target named is T1, Acyl-homoserine-lactone synthase (Pseudomonas aeruginosa (strain ATCC 15692 / PAO1 / 1C / PRS 101 / LMG12228)). Kind of test: Modulation of Pseudomonas aeruginosa lacZ-fused lasI expressed in Escherichia coli DH5alpha co-expressing pBAD-lasR assessed as 3-oxo-C12-AHL-induced effect at 0.92 mM after 3 hrs by beta-galactosidase assay relative to control. The gist of the method: as §1

In test [18] the target is 3-(3-hydroxydecanoyloxy)decanoate synthase (Pseudomonas aeruginosa (strain ATCC 15692 / PAO1 / 1C / PRS 101 / LMG12228)) (UniProt Q51559). Kind of test: Modulation of Pseudomonas aeruginosa lacZ-fused rhlA expressed in Escherichia coli DH5alpha co-expressing Ptac-rhlR assessed as C4-AHL-induced effect at 0.92 mM after 4 hrs by beta-galactosidase assay relative to control. A digest of the protocol: as §2

Test [19] has the same target. Kind of test: Modulation of Pseudomonas aeruginosa lacZ-fused rhlA expressed in Escherichia coli DH5alpha co-expressing Ptac-rhlR assessed as C4-AHL-induced effect at 0.46 mM after 4 hrs by beta-galactosidase assay relative to control. The gist of the method:
as §3

Test [20] concerns the target T1, Acyl-homoserine-lactone synthase (Pseudomonas aeruginosa (strain ATCC 15692 / PAO1 / 1C / PRS 101 / LMG12228)). Kind of test: Modulation of Pseudomonas aeruginosa lacZ-fused lasI expressed in Escherichia coli DH5alpha co-expressing pBAD-lasR assessed as 3-oxo-C12-AHL-induced effect at 0.46 mM after 3 hrs by beta-galactosidase assay relative to control. A digest of the protocol: as §1

Test [21] has as its target 3-(3-hydroxydecanoyloxy)decanoate synthase (Pseudomonas aeruginosa (strain ATCC 15692 / PAO1 / 1C / PRS 101 / LMG12228)) (UniProt Q51559). Kind of test: Modulation of Pseudomonas aeruginosa lacZ-fused rhlA expressed in Escherichia coli DH5alpha co-expressing Ptac-rhlR assessed as C4-AHL-induced effect at 0.23 mM after 4 hrs by beta-galactosidase assay relative to control. A digest of the protocol: as §3

Test [22] has as its target T1, Acyl-homoserine-lactone synthase (Pseudomonas aeruginosa (strain ATCC 15692 / PAO1 / 1C / PRS 101 / LMG12228)). Kind of test: Modulation of Pseudomonas aeruginosa lacZ-fused lasI expressed in Escherichia coli DH5alpha co-expressing pBAD-lasR assessed as 3-oxo-C12-AHL-induced effect at 0.23 mM after 3 hrs by beta-galactosidase assay relative to control. A digest of the protocol:
as §1

In the case of `CCCCCCSC[C@H]1NC(=O)[C@H](O)[C@@H]1O`, the Activity turned out to be 78% in test [1]; 161% in test [2]; 132% in test [3]; 96% in [4]; 68% in test [5]; 148% in [6]. Also, the Activity in [7] was found to be 79%; in test [8] it was 129%.

Take `CCCCCCCCCSC[C@H]1NC(=O)[C@H](O)[C@@H]1O`: the Activity in test [9] worked out at 87%; in test [10] it was 93%; in test [11] it was 115%; in [12], 80%; in test [13] it was 135%; in test [14], 117%. The Activity in test [15] stood at 63%; in [16], 106%.

In the case of `CCCCCCSC[C@@H]1CCC(O)N1` (mixture of isomers), the Activity in [17] is 0%; in test [13], 0%; in test [18], 0%; in [19] it was 0.2%; in [15] it was 0%; in test [20], 0%. Further, the Activity in test [21] was determined as 26%; in [22], 109%.

For the origin of these results see ChEMBL document CHEMBL1817556, “Substituted lactam and cyclic azahemiacetals modulate Pseudomonas aeruginosa quorum sensing” (Bioorg Med Chem, 2011).
